# ChEMBL document CHEMBL4346653, “A2B Adenosine Receptor Antagonists with Picomolar Potency” (J Med Chem, 2019)
# Tests used:
# Adenosine receptor A2b = biological target: T1, Adenosine receptor A2b (Mus musculus, UniProt Q60614); assay: Displacement of [3H]PSB-603 from recombinant mouse A2B adenosine receptor expressed in CHO cell membranes measured after 75 mins in presence of adenosine deaminase by liquid scintillation counting method
# T1 sequence (Q60614 whole entry): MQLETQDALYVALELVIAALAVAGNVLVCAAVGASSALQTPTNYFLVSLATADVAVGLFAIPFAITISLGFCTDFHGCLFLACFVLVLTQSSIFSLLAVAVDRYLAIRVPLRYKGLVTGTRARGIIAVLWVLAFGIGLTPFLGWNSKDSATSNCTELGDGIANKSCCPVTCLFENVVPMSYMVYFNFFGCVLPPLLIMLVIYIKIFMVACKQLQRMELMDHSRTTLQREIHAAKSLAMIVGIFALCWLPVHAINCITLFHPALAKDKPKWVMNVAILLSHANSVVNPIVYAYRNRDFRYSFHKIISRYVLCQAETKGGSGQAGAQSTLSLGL
# Adenosine receptor A3 = biological target: T2, Adenosine receptor A3 (Mus musculus, UniProt Q61618); assay: Displacement of [3H]NECA from recombinant mouse A3 adenosine receptor expressed in CHO cell membranes measured after 180 mins in presence of adenosine deaminase by liquid scintillation counting method
# T2 sequence (Q61618 whole entry): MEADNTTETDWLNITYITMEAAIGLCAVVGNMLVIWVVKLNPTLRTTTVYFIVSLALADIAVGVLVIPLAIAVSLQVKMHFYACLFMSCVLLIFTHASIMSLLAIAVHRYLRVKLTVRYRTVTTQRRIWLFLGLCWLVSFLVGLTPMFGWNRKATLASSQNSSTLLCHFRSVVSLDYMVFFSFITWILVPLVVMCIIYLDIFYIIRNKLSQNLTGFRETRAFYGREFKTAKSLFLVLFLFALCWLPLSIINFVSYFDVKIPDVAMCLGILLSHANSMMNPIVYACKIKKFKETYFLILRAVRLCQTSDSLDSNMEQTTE
# Adenosine receptor A2a = Adenosine receptor A2a (Homo sapiens, UniProt P29274); assay: Displacement of [3H]MSX-2 from recombinant human A2A adenosine receptor expressed in CHO cell membranes at 1 uM measured after 30 mins in presence of adenosine deaminase by liquid scintillation counting method relative to control
# Sequence of Adenosine receptor A2a (P29274 whole entry): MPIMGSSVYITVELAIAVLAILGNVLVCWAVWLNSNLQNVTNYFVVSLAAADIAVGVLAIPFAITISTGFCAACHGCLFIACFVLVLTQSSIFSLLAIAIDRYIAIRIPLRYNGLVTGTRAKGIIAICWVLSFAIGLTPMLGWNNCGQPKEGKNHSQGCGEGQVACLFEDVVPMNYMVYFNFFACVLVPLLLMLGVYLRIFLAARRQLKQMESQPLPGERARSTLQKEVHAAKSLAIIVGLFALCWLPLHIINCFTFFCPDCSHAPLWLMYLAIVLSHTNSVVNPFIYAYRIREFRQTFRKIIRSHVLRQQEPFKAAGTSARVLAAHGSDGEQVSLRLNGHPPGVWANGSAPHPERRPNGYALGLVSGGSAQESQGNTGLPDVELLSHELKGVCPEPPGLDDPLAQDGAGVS
# Procedure, shortened: (§1)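 Single-point competition binding at human AR subtype membranes, each against its own tritiated radioligand. The test compound is given at 1 μM, and the result is reported as percent inhibition of radioligand binding. The radioligand-specific footnotes give n = 3.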
# [1] = biological target: T3, Adenosine receptor A3 (Homo sapiens) (UniProt P0DMS8); assay: Displacement of [3H]PSB-11 from recombinant human A3 adenosine receptor expressed in CHO cell membranes at 1 uM measured after 45 mins in presence of adenosine deaminase by liquid scintillation counting method relative to control; procedure, shortened: as §1
# T3 sequence (whole entry): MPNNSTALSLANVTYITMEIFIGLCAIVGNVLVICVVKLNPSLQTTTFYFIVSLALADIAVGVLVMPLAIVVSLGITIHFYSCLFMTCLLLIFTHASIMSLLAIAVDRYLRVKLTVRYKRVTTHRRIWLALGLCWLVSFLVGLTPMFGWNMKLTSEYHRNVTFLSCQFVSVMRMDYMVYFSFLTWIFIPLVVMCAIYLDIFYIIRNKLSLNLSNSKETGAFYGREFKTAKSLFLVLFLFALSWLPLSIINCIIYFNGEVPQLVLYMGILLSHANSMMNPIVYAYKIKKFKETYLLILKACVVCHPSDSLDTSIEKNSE
# Homo sapiens [2] = species on record: Homo sapiens; assay: Selectivity index, ratio of Ki for displacement of [3H]MSX-2 from recombinant human A2A adenosine receptor expressed in CHO cell membranes to Ki for displacement of [3H]PSB-603 from recombinant human A2B adenosine receptor expressed in CHO cell membranes
# Homo sapiens [3] = species on record: Homo sapiens; assay: Selectivity index, ratio of Ki for displacement of [3H]CCPA from recombinant human A1 adenosine receptor expressed in CHO cell membranes to Ki for displacement of [3H]PSB-603 from recombinant human A2B adenosine receptor expressed in CHO cell membranes
# Mus musculus [4] = species on record: Mus musculus; assay: Selectivity ratio of Ki for displacement of [3H]NECA from recombinant mouse A3 adenosine receptor expressed in CHO cell membranes to Ki for displacement of [3H]PSB-603 from recombinant mouse A2B adenosine receptor expressed in CHO cell membranes
# [5] = Selectivity ratio of Ki for displacement of [3H]PSB-603 from recombinant mouse A2B adenosine receptor expressed in CHO cell membranes to Ki for displacement of [3H]PSB-603 from recombinant human A2B adenosine receptor expressed in CHO cell membranes
# [6] = biological target: T4, Adenosine receptor A1 (Mus musculus) (UniProt Q60612); assay: Displacement of [3H]CCPA from recombinant mouse A1 adenosine receptor expressed in CHO cell membranes at 1 uM measured after 90 mins in presence of adenosine deaminase by liquid scintillation counting method relative to control
# T4 sequence (whole entry): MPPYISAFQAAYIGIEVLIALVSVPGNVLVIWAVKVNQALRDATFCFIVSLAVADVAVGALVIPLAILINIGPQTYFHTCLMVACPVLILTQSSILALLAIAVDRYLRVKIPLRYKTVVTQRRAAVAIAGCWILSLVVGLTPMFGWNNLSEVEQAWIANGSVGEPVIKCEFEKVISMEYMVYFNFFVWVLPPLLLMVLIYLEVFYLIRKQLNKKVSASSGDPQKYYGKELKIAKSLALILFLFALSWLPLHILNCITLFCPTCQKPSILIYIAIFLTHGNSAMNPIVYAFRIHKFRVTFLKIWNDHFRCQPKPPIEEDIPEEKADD
# Mus musculus [7] = species on record: Mus musculus; assay: Selectivity ratio of Ki for displacement of [3H]CCPA from recombinant mouse A1 adenosine receptor expressed in CHO cell membranes to Ki for displacement of [3H]PSB-603 from recombinant mouse A2B adenosine receptor expressed in CHO cell membranes
Ki (Adenosine receptor A2b) [nM],Ki (Adenosine receptor A3) [nM],inhibition (Adenosine receptor A2a) [%],inhibition [1] [%],inhibition [6] [%],SMILES,Ratio Ki (Homo sapiens [2]),Ratio Ki (Homo sapiens [3]),Ratio Ki (Mus musculus [4]),Ratio Ki [5],Ratio Ki (Mus musculus [7])
8.34,> 1000,33,39,–,CCCn1c(=O)c2[nH]c(-c3ccc(S(=O)(=O)N4CCN(c5ccc(Cl)cc5)CC4)cc3)nc2n(C)c1=O,> 520,> 520,180,1.5 to 6,–
0.926,> 1000,38,44,46,CCCn1c(=O)[nH]c2nc(-c3ccc(S(=O)(=O)N4CCN(c5cccc(F)c5)CC4)cc3)[nH]c2c1=O,> 1580,> 1580,–,1.5 to 6,> 320
0.131,> 1000,33,29,29,CCCn1c(=O)[nH]c2nc(-c3ccc(S(=O)(=O)N4CCN(c5ccc(Br)cc5)CC4)cc3)[nH]c2c1=O,> 12000,> 12000,> 7630,–,> 7630
